# Active and inactive are the calls of the source. How the calls were made is not given here.
# Molecular target: T1, Toll-like receptor 4 (Mus musculus) (UniProt Q9QUK6)
# T1 sequence (whole entry): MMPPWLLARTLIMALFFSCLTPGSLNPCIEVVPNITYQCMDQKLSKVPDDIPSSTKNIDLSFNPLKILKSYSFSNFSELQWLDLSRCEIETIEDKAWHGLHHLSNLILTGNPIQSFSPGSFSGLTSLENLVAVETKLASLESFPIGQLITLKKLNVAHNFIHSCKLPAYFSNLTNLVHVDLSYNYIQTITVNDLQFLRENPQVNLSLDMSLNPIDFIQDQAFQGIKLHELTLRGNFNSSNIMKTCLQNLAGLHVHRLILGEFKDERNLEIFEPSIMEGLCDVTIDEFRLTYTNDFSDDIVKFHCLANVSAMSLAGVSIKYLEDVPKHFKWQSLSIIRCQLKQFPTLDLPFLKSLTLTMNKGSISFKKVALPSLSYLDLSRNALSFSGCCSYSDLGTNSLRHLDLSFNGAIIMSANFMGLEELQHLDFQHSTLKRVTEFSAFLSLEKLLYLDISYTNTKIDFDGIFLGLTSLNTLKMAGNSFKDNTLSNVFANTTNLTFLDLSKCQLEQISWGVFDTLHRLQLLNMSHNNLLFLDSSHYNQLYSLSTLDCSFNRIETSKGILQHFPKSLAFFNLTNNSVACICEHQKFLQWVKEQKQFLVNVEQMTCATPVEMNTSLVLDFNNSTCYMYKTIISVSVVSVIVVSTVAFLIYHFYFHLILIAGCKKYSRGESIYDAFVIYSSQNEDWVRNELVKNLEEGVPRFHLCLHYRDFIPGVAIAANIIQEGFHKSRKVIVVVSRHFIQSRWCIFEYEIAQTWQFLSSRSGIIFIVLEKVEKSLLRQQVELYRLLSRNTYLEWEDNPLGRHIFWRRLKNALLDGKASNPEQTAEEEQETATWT
# Test: (§1) Agonist activity at TLR4 in C57BL/6J mouse macrophages assessed as stimulation of TNFalpha release after 4 hrs by ELISA
# Summary of the method: (§2)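 Peritoneal macrophages from wild-type C57BL/6J mice, collected by PBS lavage and cultured in DMEM/10% FBS at 37 °C, 5% CO2. Seeded at 1 × 10^5 cells/well and treated 4 h with compound in DMSO (0.5% final) beside ultra-pure LPS and DMSO controls. Supernatant TNF-α measured by ELISA; mean of triplicates.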
row,Structure (SMILES),Activity
1,CC(C)(C)OC(=O)[C@H](CCc1ccccc1)NC(=O)c1ccc(N)c(OCCc2ccc(O)cc2)c1,Dose-dependent effect

# Molecular target: T2, Toll-like receptor 4 (Mus musculus, UniProt Q9QUK6)
# T2 sequence (Q9QUK6 whole entry): T1 sequence (whole entry)
# Test: as §1
# Summary of the method: as §2
row,Structure (SMILES),EC50 [µM]
1,CC(C)(C)OC(=O)[C@H](CCC1CCCCC1)NC(=O)c1ccc(N)c(CCc2ccc(O)cc2)c1,29.5
2,Cc1ccc(CC[C@H](NC(=O)c2ccc(N)c(CCc3ccc(O)cc3)c2)C(=O)OC(C)(C)C)cc1,21.6
3,COc1ccc(CC[C@H](NC(=O)c2ccc(N)c(CCc3ccc(O)cc3)c2)C(=O)OC(C)(C)C)cc1,22.2
4,CC(C)(C)OC(=O)[C@H](CCc1ccccc1)NC(=O)c1ccc(N)c(OCCc2ccc(O)cc2)c1,20.7

# Molecular target: T1, Toll-like receptor 4 (Mus musculus)
# Test: Agonist activity at TLR4 in C57BL/6J mouse macrophages assessed as stimulation of TNFalpha release at 50 uM after 4 hrs by ELISA
# Summary of the method: as §2
row,Structure (SMILES),Activity
1,CCCCCCCNC(=O)[C@H](CCc1ccccc1)NC(=O)c1ccc(N)c(CCc2ccc(O)cc2)c1,inactive
2,CC(C)(C)OC(=O)[C@H](CCCc1ccccc1)NC(=O)c1ccc(N)c(CCc2ccc(O)cc2)c1,inactive
3,CCCCCCNC(=O)[C@H](CCc1ccccc1)NC(=O)c1ccc(N)c(CCc2ccc(O)cc2)c1,Active
4,Nc1ccc(C(=O)N[C@@H](CCc2ccccc2)C(=O)O)cc1OCCc1ccc(O)cc1,inactive
5,CC(C)(C)OC(=O)[C@H](CCc1ccccc1)NC(=O)c1ccc([N+](=O)[O-])c(OCCc2ccc(O)cc2)c1,inactive
6,CC(C)(C)OC(=O)[C@H](CCc1ccccc1)NC(=O)c1ccc(N)c(CCc2cccc(O)c2)c1,Active
7,CC(C)(C)OC(=O)[C@H](CCc1ccccc1)NC(=O)c1ccc(N)c(CCCc2ccc(O)cc2)c1,Active
8,CN(C(=O)c1ccc(N)c(CCc2ccc(O)cc2)c1)[C@@H](CCc1ccccc1)C(=O)OC(C)(C)C,inactive
9,CC(C)(C)OC(=O)[C@H](CCc1ccccc1)NC(=O)c1ccc(N)c(OCCc2ccccc2)c1,inactive
10,CC(C)(C)OC(=O)[C@H](CCc1ccc(N)cc1)NC(=O)c1ccc(N)c(CCc2ccc(O)cc2)c1,inactive
11,CC(C)(C)OC(=O)[C@H](CCc1ccccc1)NC(=O)c1cccc(CCc2ccc(O)cc2)c1,inactive
12,COc1ccc(CCc2cc(C(=O)N[C@@H](CCc3ccccc3)C(=O)OC(C)(C)C)ccc2N)cc1,inactive
13,CCCCCCCCNC(=O)[C@H](CCc1ccccc1)NC(=O)c1ccc(N)c(CCc2ccc(O)cc2)c1,inactive
14,CC(C)(C)OC(=O)[C@H](CCC1CCCCC1)NC(=O)c1ccc(N)c(CCc2ccc(O)cc2)c1,Active
15,Cc1ccc(CC[C@H](NC(=O)c2ccc(N)c(CCc3ccc(O)cc3)c2)C(=O)OC(C)(C)C)cc1,Active
16,CC(C)(C)OC(=O)[C@H](CCc1ccccc1)NC(=O)c1ccc(N)c(CCc2ccccc2)c1,inactive
17,CC(C)OC(=O)[C@H](CCc1ccccc1)NC(=O)c1ccc(N)c(CCc2ccc(O)cc2)c1,inactive
18,CCCCCCCCCCNC(=O)[C@H](CCc1ccccc1)NC(=O)c1ccc(N)c(CCc2ccc(O)cc2)c1,inactive
19,CC(C)[C@H](N)C(=O)OC(C)(C)C,Active
20,N[C@@H](Cc1ccccc1)C(=O)Nc1ccc(C(=O)N[C@@H](CCc2ccccc2)C(=O)O)cc1OCCc1ccc(O)cc1,Active

row,Structure (SMILES),Activity
1,CC(C)(C)OC(=O)[C@H](CCc1ccccc1)NC(=O)c1ccc(N)c(OCCCCc2ccc(O)cc2)c1,inactive
2,CC(=O)Nc1ccc(C(=O)N[C@@H](CCc2ccccc2)C(=O)OC(C)(C)C)cc1CCc1ccc(O)cc1,inactive
3,CC(C)(C)OC(=O)[C@H](CCc1ccccc1)NC(=S)c1ccc(N)c(CCc2ccc(O)cc2)c1,inactive
4,CC(C)C[C@H](N)C(=O)OC(C)(C)C,Active
5,CSCC[C@H](N)C(=O)OC(C)(C)C,inactive
6,CC[C@H](N)C(=O)OC(C)(C)C,Active
7,CC(C)(C)OC(=O)[C@H](CCc1ccccc1)NC(=O)c1ccc(N)c(-c2ccc(O)cc2)c1,inactive
8,CCC(C)(C)OC(=O)[C@H](CCc1ccccc1)NC(=O)c1ccc(N)c(CCc2ccc(O)cc2)c1,Active
9,CC(C)(C)OC(=O)[C@H](CCc1ccccc1)NC(=O)c1ccc(N)c(C#Cc2ccc(O)cc2)c1,inactive
10,CC(C)(C)OC(=O)[C@H](CCc1ccccc1)NC(=O)c1ccc(N)c(Cc2ccc(O)cc2)c1,inactive
11,NC(=O)[C@H](CCc1ccccc1)NC(=O)c1ccc(N)c(CCc2ccc(O)cc2)c1,inactive
12,CC(C)(C)OC(=O)[C@H](CCc1ccccc1)NC(=O)c1ccc(N)c(Sc2ccc(O)cc2)c1,inactive
13,Nc1ccc(C(=O)N[C@@H](CCc2ccccc2)C(=O)O)cc1CCc1ccc(O)cc1,inactive
14,CNc1ccc(C(=O)N[C@@H](CCc2ccccc2)C(=O)OC(C)(C)C)cc1CCc1ccc(O)cc1,inactive
15,CC(C)(C)OC(=O)[C@H](CCc1ccc(Cl)cc1)NC(=O)c1ccc(N)c(CCc2ccc(O)cc2)c1,inactive
16,N[C@@H](Cc1ccc2ccccc2c1)C(=O)Nc1ccc(C(=O)N[C@@H](CCc2ccccc2)C(=O)O)cc1OCCc1ccc(O)cc1,Active
17,CC(C)(C)OC(=O)[C@H](CCc1ccccc1)NC(=O)c1ccc(N)c(COc2ccc(O)cc2)c1,Active
18,CC(C)(C)OC(=O)[C@H](CCc1ccccc1)NC(=O)c1ccc(N)c(OCCc2cccc(O)c2)c1,Active
19,C#CCC(C)(C)OC(=O)[C@H](CCc1ccccc1)NC(=O)c1ccc(N)c(CCc2ccc(O)cc2)c1,inactive
20,Nc1ccc(C(=O)N[C@@H](CCc2ccccc2)C(=O)OC23CC4CC(CC(C4)C2)C3)cc1CCc1ccc(O)cc1,inactive

row,Structure (SMILES),Activity
1,CC(C)(C)OC(=O)[C@H](CCCCc1ccccc1)NC(=O)c1ccc(N)c(CCc2ccc(O)cc2)c1,inactive
2,CC(C)(C)NC(=O)[C@H](CCc1ccccc1)NC(=O)c1ccc(N)c(CCc2ccc(O)cc2)c1,inactive
3,CC(C)(C)OC(=O)[C@H](CCc1ccccc1)NC(=O)c1cc(CCc2ccc(O)cc2)ccc1N,inactive
4,CN(C)c1ccc(C(=O)N[C@@H](CCc2ccccc2)C(=O)OC(C)(C)C)cc1CCc1ccc(O)cc1,inactive
5,CC(C)(C)OC(=O)[C@H](CCc1ccc(F)cc1)NC(=O)c1ccc(N)c(CCc2ccc(O)cc2)c1,Active
6,COc1ccc(CC[C@H](NC(=O)c2ccc(N)c(CCc3ccc(O)cc3)c2)C(=O)OC(C)(C)C)cc1,Active
7,CC(C)(C)COC(=O)[C@H](CCc1ccccc1)NC(=O)c1ccc(N)c(CCc2ccc(O)cc2)c1,inactive
8,CCCCCCCCCNC(=O)[C@H](CCc1ccccc1)NC(=O)c1ccc(N)c(CCc2ccc(O)cc2)c1,inactive
9,CC(C)(C)OC(=O)[C@H](CCc1ccc(O)cc1)NC(=O)c1ccc(N)c(CCc2ccc(O)cc2)c1,inactive
10,CC(C)(C)OC(=O)[C@H](CCc1ccccc1)NC(=O)c1ccc(N)c(Nc2ccc(O)cc2)c1,inactive
11,CC(C)(C)OC(=O)[C@H](CCc1ccccc1)NC(=O)c1ccc(N)c(OCCc2ccc(O)c(F)c2)c1,inactive
12,CC(C)(C)OC(=O)[C@H](CCc1ccccc1)NC(=O)c1ccc(N)c(OCCCc2ccc(O)cc2)c1,inactive
13,CC(C)(C)OC(=O)[C@H](CCc1ccccc1)NC(=O)c1cc(N)cc(CCc2ccc(O)cc2)c1,Active
14,COc1ccc(C[C@H](N)C(=O)Nc2ccc(C(=O)N[C@@H](CCc3ccccc3)C(=O)O)cc2OCCc2ccc(O)cc2)cc1,Active
15,CC(C)(C)OC(=O)[C@H](CCc1ccccc1)NCc1ccc(N)c(CCc2ccc(O)cc2)c1,inactive
16,CC(C)(C)OC(=O)[C@@H](N)Cc1ccccc1,inactive
17,CC(C)(C)OC(=O)[C@H](CCc1ccccc1)NC(=O)c1ccc(N)c(OCCc2ccc(O)c(Cl)c2)c1,inactive
18,CC(C)(C)OC(=O)[C@H](CCc1ccccc1)NC(=O)c1ccc(N)c(CCc2ccccc2O)c1,inactive
19,CC(C)(C)OC(=O)[C@H](CCc1ccccc1)NC(=O)c1cccc(OCCc2ccc(O)cc2)c1,inactive
